According to ChEMBL document CHEMBL1122414, “Anilides related to substituted benzamides. Potential antipsychotic activity of N-(4-amino-5-chloro-2-methoxyphenyl)-1-(phenylmethyl)-4-piperidinecarboxamide” (1983):

Assays:
[1] = test system: Mus musculus; test: Antagonistic activity against apomorphine induced climbing in CD-1 mice, after oral administration; format: functional
Summary of the method: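 Male CD-1 mice (20–25 g), usually four groups of five, dosed orally with graded doses or vehicle 30 min before submaximal apomorphine (1 mg/kg sc). Climbing scored 10, 20 and 30 min later (modified Protais method). ED50 with 95% confidence limits by Litchfield–Wilcoxon.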

[2] = test system: Rattus norvegicus; test: Antagonism of amphetamine induced syereotyped behavior after intraperitoneal administration to CD rats; conditions: ip
[3] = test system: Rattus norvegicus; test: Evaluation of HVA levels in limbic system in Hooded Lister rats after subcutaneous administration; conditions: sc
[4] = test system: Rattus norvegicus; test: Evaluation of prolactin levels in Hooded Lister rats after subcutaneous administration; conditions: sc
[5] = test system: Rattus norvegicus; test: Antagonistic activity against apomorphine induced delay in gastric emptying in Wistar rats, after subcutaneous administration; conditions: Stomach, sc
[6] = test system: Rattus norvegicus; test: Evaluation of HVA levels in striatum after subcutaneous administration to Hooded Lister rats; conditions: sc
[7] = test system: Rattus norvegicus; test: Increase in intragastric pressure after subcutaneous administration to Wistar rats; 5-50
[8] = test system: Mus musculus; test: Antagonistic activity against apomorphine induced climbing in CD-1 mice at 2 mg/kg after oral administration; format: functional
Summary of the method: (§1)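 Male CD-1 mice (20–25 g), usually groups of five, given oral compound or vehicle 30 min before apomorphine 1 mg/kg sc. Climbing scored at 10, 20 and 30 min. Percent antagonism at the quoted dose.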

[9] = test system: Mus musculus; test: Percent antagonistic activity against apomorphine induced climbing in CD-1 mice at 0.5 mg/kg after oral administration; format: functional; summary of the method: as §1
[10] = test system: Rattus norvegicus; test: Increase in intragastric pressure after subcutaneous administration to Wistar rats

SMILES: COc1cc(N)c(Cl)cc1NC(=O)C1CCN(Cc2ccc(OCc3ccccc3)cc2)CC1
- ED50 [1]: > 4 mg/kg

SMILES: COc1cc(N)c(Cl)cc1NC(=O)C1CCN(CC2CCCC2)CC1
- ED50 [1]: > 10 mg/kg

SMILES: COc1cc(N)c(Cl)cc1NC(=O)C1CCN(Cc2cccs2)CC1
- Inhibition [1]: 77%

SMILES: CCC(CC)CN1CCC(C(=O)Nc2cc(Cl)c(N)cc2OC)CC1
- ED50 [1]: > 10 mg/kg

SMILES: CCN1CCC(C(=O)Nc2cc(Cl)c(N)cc2OC)CC1
- ED50 [1]: > 10 mg/kg

SMILES: COc1cc(N)c(Cl)cc1NC(=O)C1CCN(Cc2ccc(C)c(C)c2)CC1
- ED50 [1]: > 8 mg/kg

SMILES: COc1cc(N)c(Cl)cc1NC(=O)C1CCN(Cc2cccc(C)c2)CC1
- ED50 [1]: 2.4 mg/kg

SMILES: COc1cc(N)c(Cl)cc1NC(=O)C1CCN(Cc2ccc(F)cc2)CC1
- ED50 [1]: 0.6 mg/kg

SMILES: COc1cc(N)c(Cl)cc1NC(=O)C1CCN(CC2CCCCC2)CC1
- ED50 [1]: 2.9 mg/kg

SMILES: COc1cc(N)c(Cl)cc1NC(=O)C1CCN(Cc2ccccc2F)CC1
- ED50 [1]: > 4 mg/kg

SMILES: COc1cc(N)c(Cl)cc1NC(=O)C1CCN(Cc2ccccc2)CC1
- ED50 [1]: 0.5 mg/kg
- ED50 [2]: 0.25 mg/kg
- ED50 [3]: 0.5 mg/kg
- ED50 [4]: 0.5 mg/kg
- ED50 [5]: > 50 mg/kg
- ED50 [6]: 0.4 mg/kg
- ED50 [7]: > 50 mg/kg

SMILES: COc1cc(N)c(Cl)cc1NC(=O)C1CCN(CC2CCC2)CC1
- ED50 [1]: > 10 mg/kg

SMILES: COc1cc(N)c(Cl)cc1NC(=O)C1CCN(Cc2ccc(Cl)cc2)CC1
- ED50 [1]: 1.2 mg/kg

SMILES: COc1cc(N)c(Cl)cc1NC(=O)C1CCN(C/C=C/c2ccccc2)CC1
- ED50 [1]: > 10 mg/kg

SMILES: CCCCN1CCC(C(=O)Nc2cc(Cl)c(N)cc2OC)CC1
- ED50 [1]: > 10 mg/kg

SMILES: CCCCCCCN1CCC(C(=O)Nc2cc(Cl)c(N)cc2OC)CC1
- ED50 [1]: > 10 mg/kg

SMILES: COc1cc(N)c(Cl)cc1NC(=O)C1CCN(CC2CC2)CC1
- ED50 [1]: > 10 mg/kg

SMILES: CCOc1ccc(CN2CCC(C(=O)Nc3cc(Cl)c(N)cc3OC)CC2)cc1
- ED50 [1]: 6.3 mg/kg

SMILES: COc1cc(N)c(Cl)cc1NC(=O)C1CCN(Cc2ccc([N+](=O)[O-])cc2)CC1
- ED50 [1]: > 4 mg/kg

SMILES: CCCN1CCC(C(=O)Nc2cc(Cl)c(N)cc2OC)CC1
- ED50 [1]: > 10 mg/kg

SMILES: COc1cc(N)c(Cl)cc1NC(=O)C1CCN(Cc2cccc(F)c2)CC1
- inhibition in vivo at 2 mg/kg [8]: 58%

SMILES: COc1cc(N)c(Cl)cc1NC(=O)C1CCN(Cc2ccccc2C)CC1
- inhibition in vivo at 2 mg/kg [8]: 77%

SMILES: COc1cc(N)c(Cl)cc1NC(=O)C1CCN(Cc2ccsc2)CC1
- ED50 [1]: 3.4 mg/kg

SMILES: COc1cc(N)c(Cl)cc1NC(=O)C1CCN(CCc2ccccc2)CC1
- ED50 [1]: > 10 mg/kg

SMILES: COc1cc(N)c(Cl)cc1NC(=O)C1CCN(C2CCCC2)CC1
- ED50 [1]: > 10 mg/kg

SMILES: COc1ccc(CN2CCC(C(=O)Nc3cc(Cl)c(N)cc3OC)CC2)cc1
- ED50 [1]: 0.9 mg/kg

SMILES: COc1cc(N)c(Cl)cc1NC(=O)C1CCN(Cc2cccc(Cl)c2)CC1
- ED50 [1]: > 4 mg/kg

SMILES: COc1cc(N)c(Cl)cc1NC(=O)C1CCN(Cc2ccc3c(c2)OCO3)CC1
- ED50 [1]: 4.3 mg/kg

SMILES: CCCCCCN1CCC(C(=O)Nc2cc(Cl)c(N)cc2OC)CC1
- ED50 [1]: > 10 mg/kg

SMILES: COc1cc(N)c(Cl)cc1NC(=O)C1CCN(CC2CCCCCC2)CC1
- ED50 [1]: > 10 mg/kg

SMILES: COc1cc(N)c(Cl)cc1NC(=O)C1CCN(Cc2ccc(C)cc2)CC1
- inhibition in vivo at 0.5 mg/kg [9]: 50%

SMILES: COc1cccc(CN2CCC(C(=O)Nc3cc(Cl)c(N)cc3OC)CC2)c1
- ED50 [1]: > 4 mg/kg

SMILES: COc1cc(N)c(Cl)cc1NC(=O)C1CCN(Cc2cccc(C#N)c2)CC1
- ED50 [1]: > 4 mg/kg

SMILES: COc1cc(N)c(Cl)cc1NC(=O)C1CCN(Cc2ccccc2Cl)CC1
- ED50 [1]: > 4 mg/kg

SMILES: CCCCCN1CCC(C(=O)Nc2cc(Cl)c(N)cc2OC)CC1
- ED50 [1]: > 10 mg/kg

SMILES: COc1cc(N)c(Cl)cc1NC(=O)C1CCN(Cc2ccc(O)cc2)CC1
- ED50 [1]: > 8 mg/kg

SMILES: COc1cc(N)c(Cl)cc1C(=O)NC1CCN(Cc2ccccc2)CC1 [CLEBOPRIDE]
- lowest active dose [10]: 1 mg/kg
- ED50 [1]: 0.7 mg/kg
- ED50 [3]: 0.2 mg/kg
- ED50 [4]: 0.14 mg/kg
- ED50 [5]: 0.11 mg/kg
- ED50 [6]: 0.1 mg/kg
